EC50 and Ki data for 45 compounds are collected here from ChEMBL document CHEMBL1938335, “2-(4-Methylsulfonylaminophenyl) propanamide TRPV1 antagonists: Structure-activity relationships in the B and C-regions” (Bioorg Med Chem, 2012).

Structures are written as SMILES.

In test [1] the target is T1, Transient receptor potential cation channel subfamily V member 1 (Rattus norvegicus, UniProt O35433). The test can be described thus: Agonist activity at rat TRPV1 expressed in CHO cells by 45Ca2+ uptake assay. The format is functional, cell-based.
T1 sequence (O35433 whole entry): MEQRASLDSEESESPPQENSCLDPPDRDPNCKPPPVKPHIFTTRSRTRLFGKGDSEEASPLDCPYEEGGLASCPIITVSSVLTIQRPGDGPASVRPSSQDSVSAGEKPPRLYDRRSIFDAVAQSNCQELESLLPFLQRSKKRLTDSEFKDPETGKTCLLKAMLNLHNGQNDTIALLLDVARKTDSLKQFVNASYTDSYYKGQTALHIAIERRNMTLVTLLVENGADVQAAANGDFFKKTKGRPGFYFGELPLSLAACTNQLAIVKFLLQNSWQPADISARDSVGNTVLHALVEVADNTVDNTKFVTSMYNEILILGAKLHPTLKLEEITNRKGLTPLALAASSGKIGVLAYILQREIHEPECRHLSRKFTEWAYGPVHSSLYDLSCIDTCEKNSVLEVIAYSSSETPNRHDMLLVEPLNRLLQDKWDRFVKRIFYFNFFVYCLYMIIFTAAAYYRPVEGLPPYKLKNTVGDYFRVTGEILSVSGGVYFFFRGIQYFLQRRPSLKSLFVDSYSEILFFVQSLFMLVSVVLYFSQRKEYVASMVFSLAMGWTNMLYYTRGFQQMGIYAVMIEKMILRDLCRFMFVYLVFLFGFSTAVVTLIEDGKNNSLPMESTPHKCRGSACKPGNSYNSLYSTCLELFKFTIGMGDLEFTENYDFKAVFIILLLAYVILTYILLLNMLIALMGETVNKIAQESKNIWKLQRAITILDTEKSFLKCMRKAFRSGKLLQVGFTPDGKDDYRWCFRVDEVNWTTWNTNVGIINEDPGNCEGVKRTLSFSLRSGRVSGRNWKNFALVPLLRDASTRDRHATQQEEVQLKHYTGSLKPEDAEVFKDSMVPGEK
For test [2], the target named is T1, Transient receptor potential cation channel subfamily V member 1. The test can be described thus: Antagonist activity at rat TRPV1 expressed in CHO cells by 45Ca2+ uptake assay.
Test [3] has the same target. Briefly: Displacement of [3H]RTX from rat TRPV1 expressed in CHO cells. The format is cell-based. The gist of the method:
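Competitive binding against [3H]RTX on rat TRPV1 heterologously expressed in CHO cells. Affinity reported as Ki (nM). Values are mean ± SEM from 3 or more experiments.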
In general terms: Displacement assays read how much labelled ligand stays bound in the presence of the test substance.

The Ki is the dissociation constant of the complex between target and ligand, obtained from inhibition or displacement. For the compound `CC(C(=O)NCc1ccc(C(C)(C)C)cc1Br)c1ccc(NS(C)(=O)=O)c(F)c1` (centres undefined), the EC50 result in test [1] is “Not Active”. Further, the inhibitory constant (Ki) in test [2] worked out at 12.7 nM; in test [3] (read-out: Ki) it was 47 nM.
With `CC(C(=O)NCc1ccc(C2CC2)cc1)c1ccc(NS(C)(=O)=O)c(F)c1` (centres undefined), the EC50 result in test [1] was “Not Active”. The inhibition constant Ki in test [2] amounted to 55.5 nM; in test [3] (read-out: Ki), 411 nM.
As for `CC(C)(C)c1ccc(CNC(=O)C2(c3ccc(NS(C)(=O)=O)c(F)c3)CC2)cc1`, in test [1], the EC50 entry is “Not Active”. In addition, the inhibitory constant (Ki) result in test [3] (cho) is “Not Active”.
As for `COc1cc(C2(C(=O)NCc3ccc(C(C)(C)C)cc3)CC2)ccc1NS(C)(=O)=O`, the EC50 result in test [1] was “Not Active”.
As for `CC(C)(C)c1ccc(CNC(=O)C(C)(C)c2ccc(NS(C)(=O)=O)c(F)c2)cc1`, the EC50 result in test [1] is “Not Active”.
On to `Cc1ccc(CCCNC(=O)[C@H](C)c2ccc(NS(C)(=O)=O)c(F)c2)cc1C`, for which, in test [1], the EC50 entry is listed as “Not Active”.
Regarding `CC(C(=O)NCc1ccc(C(C)(C)C)cc1C#N)c1ccc(NS(C)(=O)=O)c(F)c1` (centres undefined), in test [1], the EC50 result was “Not Active”. Also, the Ki in test [2] worked out at 40 nM; in test [3] (read-out: Ki) it was 44 nM.
In the case of `CC(C(=O)NCc1ccc(I)cc1)c1ccc(NS(C)(=O)=O)c(F)c1` (centres undefined), in test [1], the EC50 result is given as “Not Active”. The Ki in test [2] was determined as 107 nM; in test [3] (read-out: Ki), 502 nM.
`CC(C(=O)NCc1ccc(-c2ccccc2)cc1)c1ccc(NS(C)(=O)=O)c(F)c1` (centres undefined): the EC50 result in test [1] was “Not Active”.
On to `CC(C(=O)NCC1CC1(c1ccccc1)c1ccccc1)c1ccc(NS(C)(=O)=O)c(F)c1` (centres undefined), for which, in test [1], the EC50 result is listed as “Not Active”. Further, the Ki came to 148 nM in test [2] and 188 nM in test [3] (read-out: Ki).
As for `CC(C(=O)NCCc1ccc(C(C)(C)C)cc1)c1ccc(NS(C)(=O)=O)c(F)c1` (centres undefined), the EC50 result in test [1] is given as “Not Active”.
Take `CC(C(=O)NCc1ccc(Cl)cc1)c1ccc(NS(C)(=O)=O)c(F)c1` (centres undefined): the EC50 result in test [1] is on record as “Not Active”.
Consider `Cc1ccc(CCCNC(=O)C(C)c2ccc(NS(C)(=O)=O)c(F)c2)cc1C` (racemic), for which the EC50 entry in test [1] is listed as “Not Active”. The inhibition constant Ki in test [2] was 97 nM; in test [3] (read-out: Ki) it was 413 nM.
Regarding `CC(C(=O)NC(c1ccccc1)c1ccccc1)c1ccc(NS(C)(=O)=O)c(F)c1` (centres undefined), the EC50 entry in test [1] is given as “Not Active”.
Consider `Cc1ccc(CNC(=O)C(C)c2ccc(NS(C)(=O)=O)c(F)c2)cc1` (centres undefined), for which, in test [1], the EC50 entry is listed as “Not Active”. The values for the Ki in test [2] and in test [3] (read-out: Ki) were 930 nM and 3100 nM, respectively.
In the case of `CC(NC(=O)/C=C/c1ccc(C(C)(C)C)cc1)c1ccc(NS(C)(=O)=O)c(F)c1` (centres undefined), the EC50 result in test [1] is listed as “Not Active”.
For `CC(C(=O)NCC=C1c2ccccc2C=Cc2ccccc21)c1ccc(NS(C)(=O)=O)c(F)c1` (centres undefined), the EC50 result in test [1] is on record as “Not Active”. Further, the Ki in test [2] amounted to 163 nM; in test [3] (read-out: Ki), 117 nM.
`CC(C(=O)NC1CCCc2ccccc21)c1ccc(NS(C)(=O)=O)c(F)c1` (centres undefined): the EC50 entry in test [1] is “Not Active”.
For the compound `CC(C)(C)c1ccc(CNC(=O)C(C)(C)c2ccc(NS(C)(=O)=O)cc2)cc1`, the EC50 result in test [1] was “Not Active”. Also, the Ki in test [3] (read-out: Ki) was 430 nM.
In the case of `CC(C(=O)NCc1ccc(C(F)(F)F)cc1)c1ccc(NS(C)(=O)=O)c(F)c1` (centres undefined), the EC50 result in test [1] is “Not Active”.
With `CC(C(=O)NCc1ccc(C2C=CCC2)cc1)c1ccc(NS(C)(=O)=O)c(F)c1` (centres undefined), the EC50 entry in test [1] is “Not Active”. Besides, the values for the Ki in test [2] and in test [3] (read-out: Ki) were 15 nM and 162 nM, respectively.
On the same counts, the results for `CC(C(=O)NCCC(c1ccc(F)cc1)c1ccc(F)cc1)c1ccc(NS(C)(=O)=O)c(F)c1` (centres undefined) are “Not Active”, 24.8 nM and 79 nM.
Turning to `CC(C(=O)NCC=C(c1ccc(F)cc1)c1ccc(F)cc1)c1ccc(NS(C)(=O)=O)c(F)c1` (centres undefined), in test [1], the EC50 entry is listed as “Not Active”.
For `CC(C(=O)NCCC(c1ccccc1)c1ccccc1)c1ccc(NS(C)(=O)=O)c(F)c1` (centres undefined), the EC50 result in test [1] is on record as “Not Active”. The inhibition constant (Ki) in test [3] (read-out: Ki) stood at 130 nM.
With `CC(NC(=O)Cc1ccc(C(C)(C)C)cc1)c1ccc(NS(C)(=O)=O)c(F)c1` (centres undefined), the EC50 result in test [1] is “Not Active”. Moreover, the inhibition constant (Ki) in test [3] (read-out: Ki) was determined as 2100 nM.
Regarding `CC(C(=O)NCc1ccc(C2CCCCC2)cc1)c1ccc(NS(C)(=O)=O)c(F)c1` (centres undefined), in test [1], the EC50 result is given as “Not Active”. In addition, the inhibitory constant (Ki) amounted to 43 nM in test [2] and 138 nM in test [3] (read-out: Ki).
As to `Cc1ccc(C(=CCNC(=O)C(C)c2ccc(NS(C)(=O)=O)c(F)c2)c2ccc(C)cc2)cc1` (centres undefined), in test [1], the EC50 result was “Not Active”. In addition, the inhibition constant Ki in test [3] (read-out: Ki) came to 30.9 nM.
`Cc1ccc(CCCNC(=O)[C@@H](C)c2ccc(NS(C)(=O)=O)c(F)c2)cc1C`: in test [1], the EC50 result is recorded as “Not Active”. Also, the Ki in test [3] (read-out: Ki) is 257 nM.
On to `CC(C(=O)NCC=C(c1ccc(Cl)cc1)c1ccc(Cl)cc1)c1ccc(NS(C)(=O)=O)c(F)c1` (centres undefined), for which, in test [1], the EC50 result is reported as “Not Active”. The inhibition constant Ki in test [2] is 24.5 nM; in test [3] (read-out: Ki) it was 29.6 nM.
For the compound `CC(C(=O)NC/C=C/c1ccc(Cl)cc1)c1ccc(NS(C)(=O)=O)c(F)c1` (centres undefined), in test [1], the EC50 result was “Not Active”.
As to `CC(C)c1ccc(CNC(=O)C(C)c2ccc(NS(C)(=O)=O)c(F)c2)cc1` (centres undefined), the EC50 entry in test [1] is listed as “Not Active”.
Turning to `CC(C(=O)NCc1ccc(C2CCCC2)cc1)c1ccc(NS(C)(=O)=O)c(F)c1` (centres undefined), the EC50 result in test [1] is recorded as “Not Active”. Further, the Ki is 20.8 nM in test [2] and 93 nM in test [3] (read-out: Ki).
As to `Cc1ccc(C(CCNC(=O)C(C)c2ccc(NS(C)(=O)=O)c(F)c2)c2ccc(F)cc2)cc1` (centres undefined), in test [1], the EC50 entry is “Not Active”. Besides, the results for the Ki in test [2] and in test [3] (read-out: Ki) were 31 nM and 121 nM, respectively.
For `CC(NC(=O)CCc1ccc(C(C)(C)C)cc1)c1ccc(NS(C)(=O)=O)c(F)c1` (centres undefined), in test [1], the EC50 entry is “Not Active”.
Regarding `CC(C(=O)NCc1ccc(Cl)c(Cl)c1)c1ccc(NS(C)(=O)=O)c(F)c1` (centres undefined), the EC50 result in test [1] is given as “Not Active”.
Take `Cc1ccc(/C=C/CNC(=O)C(C)c2ccc(NS(C)(=O)=O)c(F)c2)cc1C` (centres undefined): the EC50 result in test [1] is recorded as “Not Active”.
In the case of `CC(C(=O)NCCN(c1ccccc1)c1ccccc1)c1ccc(NS(C)(=O)=O)c(F)c1` (centres undefined), the EC50 entry in test [1] is “Not Active”. For the same compound, the Ki came to 47 nM in test [2] and 115 nM in test [3] (read-out: Ki).
For the compound `COc1cc(C(C)(C)C(=O)NCc2ccc(C(C)(C)C)cc2)ccc1NS(C)(=O)=O`, the EC50 entry in test [1] was “Not Active”. Also, the inhibitory constant (Ki) in test [2] came to 707 nM; in test [3] (read-out: Ki), 414 nM.
With `CC(C(=O)NOCc1ccccc1)c1ccc(NS(C)(=O)=O)c(F)c1` (centres undefined), in test [1], the EC50 entry was “Not Active”.
Regarding `COc1ccc(CNC(=O)C(C)c2ccc(NS(C)(=O)=O)c(F)c2)cc1` (centres undefined), in test [1], the EC50 entry is given as “Not Active”. For the same compound, the Ki in test [2] was 5350 nM; in test [3] (read-out: Ki) it was 7800 nM.
For `CC(C(=O)NCC=C1c2ccccc2CCc2ccccc21)c1ccc(NS(C)(=O)=O)c(F)c1` (centres undefined), the EC50 entry in test [1] is listed as “Not Active”.
On to `Cc1ccc(C(CCNC(=O)C(C)c2ccc(NS(C)(=O)=O)c(F)c2)c2ccc(C)cc2)cc1` (centres undefined), for which the EC50 result in test [1] is recorded as “Not Active”. In addition, the Ki in test [2] came to 32.1 nM; in test [3] (read-out: Ki), 96 nM.
As to `CC(C(=O)NCc1ccc(Br)cc1)c1ccc(NS(C)(=O)=O)c(F)c1` (centres undefined), the EC50 entry in test [1] is given as “Not Active”. For the same compound, the Ki stood at 250 nM in test [2] and 412 nM in test [3] (read-out: Ki).
Regarding `CC(C)(C)c1ccc(CNC(=O)C2(c3ccc(NS(C)(=O)=O)cc3)CC2)cc1`, the EC50 entry in test [1] was “Not Active”.
With `CC(C(=O)NCC(c1ccccc1)c1ccccc1)c1ccc(NS(C)(=O)=O)c(F)c1` (centres undefined), in test [1], the EC50 result is given as “Not Active”.
